Experiments:
Assay type in all cases: functional
[1] = system: SK-MEL-2; test: Cytotoxicity against human SK-MEL-2 cells assessed as cell growth at 10^-8 M after 48 hrs by SRB assay; conditions: SK-MEL-2, 48 h, read-out: Activity
[2] = system: U-251; test: Growth inhibition of human U251 cells after 48 hrs by SRB assay; conditions: U-251, 48 h
How it was run: (§1)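 Adherent NCI-60 lines grown in RPMI 1640 with 5% FBS, seeded at 5000–40,000 cells/well, and preincubated 24 h at 37 °C, 5% CO2. Compound, stocked in DMSO, given either once at 10^-5 M or at five 10-fold dilutions for 48 h. Cells fixed with cold TCA (final 10%), stained with 0.4% SRB, and read at 515 nm. GI50 taken as 50% reduction in net protein increase versus time-zero and control plates.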

[3] = system: NCI-H322M; test: Cytotoxicity against human NCI-H322M cells assessed as cell growth at 10^-7 M after 48 hrs by SRB assay; conditions: read-out: Activity
[4] = system: NCI-H460; test: Cytotoxicity against human NCI-H460 cells assessed as cell growth at 10^-7 M after 48 hrs by SRB assay; conditions: NCI-H460, 48 h, read-out: Activity
[5] = system: SR; test: Growth inhibition of human SR cells after 48 hrs by SRB assay
[6] = system: HCT-116; test: Cytotoxicity against human HCT116 cells assessed as cell growth at 10^-6 M after 48 hrs by SRB assay; conditions: HCT-116, 48 h, read-out: Activity
How it was run: (§2)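 NCI-60 five-dose screen. Cells were grown in RPMI 1640 with 5% FBS and seeded at 5000–40,000 cells/well according to doubling time. They were pre-incubated 24 h at 37 °C in 5% CO₂, and time-zero (Tz) plates were TCA-fixed at drug addition. Five 10-fold dilutions of DMSO stock were applied for 48 h. Read-out was SRB staining, 515 nm absorbance, with percent growth calculated versus Tz and untreated control.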

[7] = system: SNB-19; test: Cytotoxicity against human SNB19 cells assessed as cell growth at 10^-7 M after 48 hrs by SRB assay; conditions: SNB-19, 48 h, read-out: Activity
[8] = system: MDA-MB-231; test: Cytotoxicity against human MDA-MB-231 cells assessed as cell growth at 10^-5 M after 48 hrs by SRB assay; conditions: MDA-MB-231, 48 h, read-out: Activity
[9] = system: UACC-257; test: Cytotoxicity against human UACC257 cells assessed as cell growth at 10^-4 M after 48 hrs by SRB assay; conditions: UACC-257, 48 h, read-out: Activity
[10] = system: DU-145; test: Cytotoxicity against human DU145 cells assessed as cell growth at 10^-4 M after 48 hrs by SRB assay; conditions: DU-145, 48 h, read-out: Activity
How it was run: (§3)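 NCI-60 screen: lines kept in RPMI 1640 with 5% FBS, seeded at 5000–40,000 cells/well by doubling time, preincubated 24 h at 37 °C in 5% CO2. Time-zero plates TCA-fixed at drug addition. DMSO stocks diluted in medium, 48 h exposure. Fixation in cold TCA (final 10% adherent, 16% suspension), 0.4% SRB stain, solubilised in 10 mM Tris base, A515. Percent growth computed against control and time-zero.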

[11] = system: BT-549; test: Cytotoxicity against human BT549 cells assessed as cell growth at 10^-5 M after 48 hrs by SRB assay; conditions: BT-549, 48 h, read-out: Activity; how it was run: as §3
[12] = system: UACC-257; test: Cytotoxicity against human UACC257 cells assessed as cell growth at 10^-7 M after 48 hrs by SRB assay; conditions: UACC-257, 48 h, read-out: Activity
[13] = system: SK-OV-3; test: Cytotoxicity against human SKOV3 cells assessed as cell growth at 10^-7 M after 48 hrs by SRB assay; conditions: SK-OV-3, 48 h, read-out: Activity
[14] = system: DU-145; test: Cytotoxicity against human DU145 cells assessed as cell growth at 10^-8 M after 48 hrs by SRB assay; conditions: DU-145, 48 h, read-out: Activity; how it was run: as §3
[15] = system: NCI-H226; test: Cytotoxicity against human NCI-H226 cells assessed as cell growth at 10^-6 M after 48 hrs by SRB assay; conditions: NCI-H226, 48 h, read-out: Activity
[16] = system: M14; test: Cytotoxicity against human M14 cells assessed as cell growth at 10^-6 M after 48 hrs by SRB assay; conditions: M14, 48 h, read-out: Activity
[17] = system: HOP-92; test: Cytotoxicity against human HOP92 cells assessed as cell growth at 10^-4 M after 48 hrs by SRB assay; conditions: HOP-92, 48 h, read-out: Activity; how it was run: as §2
[18] = Cytotoxicity against human […] cells assessed as cell growth at 10^-7 M after 48 hrs by SRB assay; conditions: 48 h, read-out: Activity
[19] = system: SK-MEL-28; test: Cytotoxicity against human SK-MEL-28 cells assessed as cell growth at 10^-8 M after 48 hrs by SRB assay; conditions: SK-MEL-28, 48 h, read-out: Activity
[20] = system: MOLT-4; test: Cytotoxicity against human MOLT4 cells assessed as cell growth at 10^-4 M after 48 hrs by SRB assay; conditions: MOLT-4, 48 h, read-out: Activity
[21] = Cytotoxicity against human Hs 578T cells assessed as cell growth at 10^-6 M after 48 hrs by SRB assay; conditions: read-out: Activity; how it was run: as §2
[22] = system: SW-620; test: Growth inhibition of human SW620 cells after 48 hrs by SRB assay; conditions: SW-620, 48 h; for CC50: read-out: LC50 (the source's name); how it was run: as §1
[23] = system: NCI-H460; test: Cytotoxicity against human NCI-H460 cells assessed as cell growth at 10^-8 M after 48 hrs by SRB assay; conditions: NCI-H460, 48 h, read-out: Activity
[24] = system: HOP-92; test: Cytotoxicity against human HOP92 cells assessed as cell growth at 10^-7 M after 48 hrs by SRB assay; conditions: HOP-92, 48 h, read-out: Activity; how it was run: as §2
[25] = system: HCT-116; test: Cytotoxicity against human HCT116 cells assessed as cell growth at 10^-7 M after 48 hrs by SRB assay; conditions: HCT-116, 48 h, read-out: Activity; how it was run: as §2
[26] = system: HOP-62; test: Cytotoxicity against human HOP62 cells assessed as cell growth at 10^-5 M after 48 hrs by SRB assay; conditions: HOP-62, 48 h, read-out: Activity; how it was run: as §2
[27] = system: DU-145; test: Cytotoxicity against human DU145 cells assessed as cell growth at 10^-6 M after 48 hrs by SRB assay; conditions: DU-145, 48 h, read-out: Activity; how it was run: as §3
[28] = system: TK-10; test: Cytotoxicity against human TK10 cells assessed as cell growth at 10^-7 M after 48 hrs by SRB assay; conditions: TK-10, 48 h, read-out: Activity
[29] = system: OVCAR-8; test: Growth inhibition of human OVCAR8 cells after 48 hrs by SRB assay; conditions: OVCAR-8, 48 h; for CC50: read-out: LC50 (the source's name); how it was run: as §1
[30] = system: EKVX; test: Cytotoxicity against human EKVX cells assessed as cell growth at 10^-7 M after 48 hrs by SRB assay; conditions: read-out: Activity; how it was run: as §3
[31] = system: SF-295; test: Cytotoxicity against human SF295 cells assessed as cell growth at 10^-6 M after 48 hrs by SRB assay; conditions: SF-295, 48 h, read-out: Activity

SMILES	growth at 0.01 µM [1] [%]	GI50 [2] [µM]	LC50 [2] [µM]	TGI [2] [µM]	growth at 0.1 µM [3] [%]	growth at 0.1 µM [4] [%]	GI50 [5] [µM]	LC50 [5] [µM]	TGI [5] [µM]	growth at 1 µM [6] [%]	growth at 0.1 µM [7] [%]	growth at 10 µM [8] [%]	growth at 100 µM [9] [%]	growth at 100 µM [10] [%]	growth at 10 µM [11] [%]	growth at 0.1 µM [12] [%]	growth at 0.1 µM [13] [%]	growth at 0.01 µM [14] [%]	growth at 1 µM [15] [%]	growth at 1 µM [16] [%]	further results
COc1ccc(-c2nn3cc(-c4ccc(O)cc4O)nc3s2)cc1	93	1.7	> 100	4.48	83	101	2.17	> 100	14	86	92	-54	-5	2	12	92	94	106	61	81	growth at 100 µM [17]: -21%; growth at 0.1 µM [18]: 95%; growth at 0.01 µM [19]: 95%; growth at 100 µM [20]: -22%; growth at 1 µM [21]: 71%; GI50 [22]: 3.96 µM; TGI [22]: > 100 µM; CC50 [22]: > 100 µM; growth at 0.01 µM [23]: 101%; growth at 0.1 µM [24]: 64%; growth at 0.1 µM [25]: 93%; growth at 10 µM [26]: -33%; growth at 1 µM [27]: 91%; growth at 0.1 µM [28]: 105%; GI50 [29]: 2.63 µM; TGI [29]: > 100 µM; CC50 [29]: > 100 µM; growth at 0.1 µM [30]: 92%; growth at 1 µM [31]: 74%
COc1ccc(-c2nn3cc(-c4cccc(N)c4)nc3s2)cc1	93	7.65	> 100	52.1	95	92	3.27	> 100	> 100	90	90	5	7	-41	24	109	97	101	58	94	growth at 100 µM [17]: -52%; growth at 0.1 µM [18]: 83%; growth at 0.01 µM [19]: 95%; growth at 100 µM [20]: 7%; growth at 1 µM [21]: 76%; GI50 [22]: 6.08 µM; TGI [22]: 76.6 µM; CC50 [22]: > 100 µM; growth at 0.01 µM [23]: 100%; growth at 0.1 µM [24]: 53%; growth at 0.1 µM [25]: 99%; growth at 10 µM [26]: 15%; growth at 1 µM [27]: 93%; growth at 0.1 µM [28]: 135%; GI50 [29]: 4.97 µM; TGI [29]: 23 µM; CC50 [29]: 89.9 µM; growth at 0.1 µM [30]: 72%; growth at 1 µM [31]: 72%
